In the library only some 2.3% were active in any assay of this set; here they are far more common.
ABCG2 inh – human ABCG2 inhibition, ABCB1 as counter-screen | IgMXP3 cells, JC-1 efflux, flow cytometry | inhibition, % at 6.6 µM | 190,000 tested, 0.1% active | AID 1325;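 active means inhibition above 80%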;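 further: 0% = DMSO and 100% = nicardipine control wells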
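Test system: IgMXP3 (ABCG2) plus far-red-tagged CCRF-Adr (ABCB1) cells. Reagent: JC-1 dye as substrate. Timing: 10 min exposure at 25 °C with rotation, no wash. Measured by: flow cytometric JC-1 green MFI at 530 nm. Read-out: percent efflux inhibition, scaled nicardipine 100% to DMSO 0%. Control set: nicardipine and DMSO wells.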
MEKK3 PB1 HTS – MEKK3-MEK5 PB1 interaction, increase or decrease. AID 1529. binding response (% of control), % at 10 µM. 290,000 tested, 1.4% active. bead-based flow cytometry, Alexa488-MEK5 binding to MEKK3; actives lie on both sides; 0 = blocked by unlabeled MEK5, 100 = vehicle. Q99759;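 active means binding response more than 3 SD above or below the average of its plate-row segment, actives on both sides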;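 further: Alexa488 bead fluorescence after subtracting the streptavidin-only scavenger bead signal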
MEKK2wt PB1 HTS – raises or lowers MEK5 binding to wildtype human MEKK2 PB1 domain; bead flow cytometry, Alexa488-MEK5 binding to MEKK2 WT; actives lie on both sides; binding response (% of control), % at 10 µM; 290,000 tested, 1.1% active; AID 1531; in the data active means binding response below about 67% or above about 130%
ABCB1 inh – inhibitors of human ABCB1 transporter, ABCG2 counter-screen. inhibition, % at 6.6 µM. CCRF-Adr cells, JC-1 efflux, flow cytometry. P08183. 190,000 tested, 0.067% active; in the data active means inhibition above about 40%;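 further: 0% = vehicle and 100% = reference inhibitor; higher value means more JC-1 retained so stronger ABCB1 efflux block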
Target sequence (P08183 whole entry, looked up): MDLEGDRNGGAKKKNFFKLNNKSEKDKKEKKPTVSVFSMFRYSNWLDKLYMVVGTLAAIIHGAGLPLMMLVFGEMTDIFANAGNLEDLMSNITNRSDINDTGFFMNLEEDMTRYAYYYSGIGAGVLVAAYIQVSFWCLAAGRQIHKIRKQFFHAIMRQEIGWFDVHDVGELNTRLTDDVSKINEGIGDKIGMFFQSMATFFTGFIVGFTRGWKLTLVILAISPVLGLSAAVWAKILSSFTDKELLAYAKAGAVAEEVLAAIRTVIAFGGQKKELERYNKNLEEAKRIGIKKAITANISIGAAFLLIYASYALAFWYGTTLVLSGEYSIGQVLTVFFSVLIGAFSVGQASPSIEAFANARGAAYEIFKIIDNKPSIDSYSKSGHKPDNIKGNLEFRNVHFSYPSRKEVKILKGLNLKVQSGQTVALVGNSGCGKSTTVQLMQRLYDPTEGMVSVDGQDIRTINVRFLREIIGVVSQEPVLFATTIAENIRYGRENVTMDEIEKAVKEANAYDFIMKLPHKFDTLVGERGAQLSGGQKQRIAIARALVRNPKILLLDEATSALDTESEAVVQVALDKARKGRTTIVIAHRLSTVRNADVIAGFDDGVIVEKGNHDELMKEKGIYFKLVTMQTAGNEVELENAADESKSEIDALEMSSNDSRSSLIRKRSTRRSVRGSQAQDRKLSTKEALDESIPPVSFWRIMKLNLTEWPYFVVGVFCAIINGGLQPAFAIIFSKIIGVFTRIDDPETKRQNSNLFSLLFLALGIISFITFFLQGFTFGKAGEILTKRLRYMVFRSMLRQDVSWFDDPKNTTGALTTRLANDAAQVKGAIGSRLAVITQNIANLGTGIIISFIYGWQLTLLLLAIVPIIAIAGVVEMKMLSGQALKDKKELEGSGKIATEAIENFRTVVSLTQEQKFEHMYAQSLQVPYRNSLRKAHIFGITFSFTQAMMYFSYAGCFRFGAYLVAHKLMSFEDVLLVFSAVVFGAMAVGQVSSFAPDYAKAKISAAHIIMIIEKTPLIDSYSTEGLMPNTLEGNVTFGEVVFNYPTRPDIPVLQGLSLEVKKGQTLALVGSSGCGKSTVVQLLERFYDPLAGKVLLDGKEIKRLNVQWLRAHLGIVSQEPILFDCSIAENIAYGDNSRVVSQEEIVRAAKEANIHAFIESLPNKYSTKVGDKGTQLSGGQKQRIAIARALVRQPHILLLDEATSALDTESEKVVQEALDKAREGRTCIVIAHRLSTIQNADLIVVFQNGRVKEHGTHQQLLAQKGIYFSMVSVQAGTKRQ
MEKK2 mut-MEK5 – signal of MEK5 binding to mutant human MEKK2 PB1 domain; bead flow cytometry, Alexa488-MEK5 binding to MEKK2 mutant; 290,000 tested, 0.35% active; percent response, % at 10 µM; AID 1530; in the data active means percent response above about 24%, passing the limit was not always enough
MEKK2wt confirm – raises or lowers MEK5 binding to wildtype human MEKK2, retest; binding response (% of control), % at 10 µM; shares compounds with MEKK3 PB1 HTS; bead flow cytometry, Alexa488-MEK5 binding to MEKK2 WT; actives lie on both sides; 5,900 tested, 2.4% active; in the data active means binding response below about 16% or above about 210%; inactive means in between
MEKK2mut-MEK5 – signal of MEK5 binding to mutant human MEKK2, retest | bead flow cytometry, Alexa488-MEK5 binding to MEKK2 mutant | 5,900 tested, 2% active | AID 1893 | shares compounds with MEKK3 PB1 HTS | percent response, % at 10 µM; in the data active means percent response mostly above about 71%, no sharp cut-off; inactive means mostly below about 38%;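 further: higher means compound restores mutant binding toward wildtype level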
MEKK3-MEK5 inh – MEKK3-MEK5 PB1 inhibition, single concentration confirmation | shares compounds with MEKK3 PB1 HTS | bead flow cytometry, Alexa488-MEK5 binding to MEKK3; active compounds read low | binding response (% of control), % at 10 µM | 5,900 tested, 1.8% active | AID 1894;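 active means binding response below 72% of control, or above a set upper limit, though filed actives all read lower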;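 further: 100% = DMSO only wells and 0% = binding blocked by excess unlabeled MEK5; lower values mean stronger disruption of MEK5 binding to MEKK3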
* hit, by the source's call; . = no result shown; + = active, no number; [ ] = another dose, or the depositor's remark.

SMILES	ABCG2 inh	MEKK3 PB1 HTS	MEKK2wt PB1 HTS	ABCB1 inh	MEKK2 mut-MEK5	MEKK2wt confirm	MEKK2mut-MEK5	MEKK3-MEK5 inh
CC(C)NC(=O)c1onc(CSc2nc3ccccc3[nH]2)c1C(=O)NC(C)C	.	101.0	97.0	.	-4.0	.	.	.
O=c1[nH]c(SCc2ccc(Cl)cc2)nc2ccccc12	3.1	103.0	101.0	1.1	2.0	.	.	.
COc1ccc(CNCc2cn(-c3cccc(F)c3)nc2-c2ccc(C)o2)cc1	7.5	101.0	168.0*	4.1	26.0	172.0	31.0	109.0
CCOC(=O)c1ccc(NC(=S)NC(=O)C2CCCC2)cc1	.	100.0	99.0	.	-3.0	.	.	.
C=CCOc1ccc(/C=C2\SC(=S)N(NS(=O)(=O)c3ccc(C)cc3)C2=O)cc1	.	107.0	105.0	.	8.0	.	.	.
O=C(NCc1ccco1)c1ccc(=O)[nH]n1	-2.6	82.0*[inhibitor]	90.0	-2.1	-11.0	117.0	1.0	103.0
CC(C)N(C(=O)CSc1nnc(Cc2csc(Nc3ccccc3)n2)o1)C(C)C	7.5	75.0*[inhibitor]	90.0	2.4	-2.0	108.0	5.0	105.0
CCOc1ccccc1NC(=S)N1C2CCC1CC(NC(=O)NC13CC4CC(CC(C4)C1)C3)C2 (configuration not stated)	1.8	72.0*[inhibitor]	79.0	0.8	-16.0	95.0	-3.0	102.0
COc1ccc(C)cc1NC(=O)n1ncc2cc(Cl)ccc21	.	95.0	91.0	.	-5.0	.	.	.
CC1=CC2=NC(=O)/C(=C\c3cccn3CCOc3cccc(C)c3)C(=N)N2O1	11.1	101.0	106.0	2.2	-1.0	.	.	.
O=C(CCNC(=O)C1CCN(S(=O)(=O)c2ccc(F)cc2)CC1)NCc1cccc(Cl)c1	.	99.0	98.0	.	3.0	.	.	.
O=C(/C=C\c1cn(-c2ccccc2)nc1-c1ccccc1)Nc1nccs1	-2.2	140.0*	104.0	-0.8	0.0	104.0	2.0	104.0
CSc1cccc(CN2CCC(CCC(=O)NC3CC3)CC2)c1	.	96.0	99.0	.	-1.0	.	.	.
CC(NC(=O)/C=C/c1ccco1)c1nc2ccccc2n1Cc1c(Cl)cccc1Cl (configuration not stated)	1.5	101.0	104.0	6.8	15.0	.	.	.
COc1ccc(C(CCN2CCN(c3ccccc3)CC2)c2c(O)cc(OC)cc2OC)cc1 (configuration not stated)	.	98.0	135.0*	.	8.0	140.0	20.0	107.0
CCCCn1c(N)c(N(Cc2ccccc2OC)C(=O)CCC(C)C)c(=O)[nH]c1=O	.	95.0	99.0	.	-2.0	.	.	.
N#Cc1cccc(NC(=O)CC2CCCCC2)c1	1.9	100.0	-3.0*[inhibitor]	0.2	-34.0	97.0	-1.0	101.0
C=CCSc1nnc(CNC(=O)c2ccccc2C)n1C(C)C	3.9	140.0*	121.0	1.1	4.0	101.0	-3.0	96.0
CC(C)[C@@H](C(=O)N1CCCC1)N1C(=O)N2CCc3c([nH]c4ccccc34)[C@@]2(C)C1=O	.	101.0	102.0	.	1.0	.	.	.
O=C(Nc1cc(Cl)ccc1Cl)C1Cc2ccccc2O/C1=N\O (configuration not stated)	.	100.0	98.0	.	-4.0	.	.	.
CCC(C)NC(=O)C1CCC(CNS(=O)(=O)c2ccc3c(c2)N(C(C)=O)CCO3)CC1 (configuration not stated)	.	101.0	104.0	.	3.0	.	.	.
O=[N+]([O-])c1ccccc1S(=O)(=O)N1CCN(C2CCN(Cc3ccccc3)CC2)CC1	.	101.0	107.0	.	3.0	.	.	.
CCCCC1(C)Cc2ccccc2C(=S)N1 (configuration not stated)	1.3	2.0*[inhibitor]	2.0*[inhibitor]	0.0	-16.0	108.0	2.0	103.0
Clc1cccc(N2CCN(Cc3ccc(Br)o3)CC2)c1	.	105.0	104.0	.	7.0	.	.	.
N#Cc1cccc(Oc2ccc(-c3cnc4ccccc4n3)cc2)c1C#N	0.8	130.0*	100.0	0.0	-1.0	98.0	-5.0	100.0
SMILES	ABCG2 inh	MEKK3 PB1 HTS	MEKK2wt PB1 HTS	ABCB1 inh	MEKK2 mut-MEK5	MEKK2wt confirm	MEKK2mut-MEK5	MEKK3-MEK5 inh
CCN1CCN(C(=O)CCCCCn2c(=O)[nH]c3cc(C(=O)OC)ccc3c2=O)CC1	1.3	100.0	96.0	0.3	-1.0	.	.	.
COc1ccc2cnnc(SCC(=O)Nc3ccc(C(=O)O)cc3)c2c1OC	2.0	143.0*	111.0	0.1	0.0	100.0	-1.0	102.0
COc1ccc(N2CCN(c3cc(C)c4cccc(C)c4n3)CC2)cc1	1.1	67.0*[inhibitor]	86.0	-0.2	-11.0	98.0	-6.0	100.0
C#CCOCCOCCOCCNc1nc(N2CCN(C(=O)[C@H](CCCCN)n3cc([C@@H](N)CC(C)C)nn3)CC2)nc(N2CCN(C(=O)[C@H](CCCCN)n3cc([C@@H](N)CC(C)C)nn3)CC2)n1	0.5	96.0	136.0*	0.0	23.0	125.0	12.0	98.0
Cc1nn(CCC(=O)NNC(=S)Nc2ccc(F)cc2)c(C)c1Br	11.1	129.0*	104.0	1.4	0.0	102.0	3.0	102.0
COc1ccc(S(=O)(=O)N(C)CC(=O)NCCN2CCOCC2)cc1C	.	101.0	101.0	.	1.0	.	.	.
CC(C)CNC(=O)C1Nc2ccc(C(F)(F)F)cc2C2C=CCC12 (configuration not stated)	.	100.0	103.0	.	0.0	.	.	.
COc1ccc(OC)c(N/C(=N/C(=S)Nc2ccccc2)Nc2nc(C)cc(C)n2)c1	.	48.0*[inhibitor]	54.0	.	-49.0	88.0	-4.0	99.0
CCn1c(CC(=O)Nc2ccc(Cl)c(Cl)c2)nnc1SCc1ccc(Cl)cc1	-0.1	8.0*[inhibitor]	14.0*[inhibitor]	0.9	2.0	107.0	3.0	106.0
CC1NC(=O)NC1CCCCCC(=O)NCCc1ccccc1 (configuration not stated)	2.3	1.0*[inhibitor]	-2.0*[inhibitor]	0.3	-21.0	111.0	3.0	104.0
Cc1cccc(N(Cc2cc3ccc(C)cc3[nH]c2=O)C(=O)c2ccco2)c1	.	133.0*	125.0	.	25.0	101.0	-2.0	103.0
O=C(N/N=C/c1cccnc1)C(O)c1ccccc1 (configuration not stated)	2.7	146.0*	110.0	0.1	1.0	106.0	4.0	107.0
O=C(O)CCC(=O)N1N=C(c2ccccc2)CC1c1ccc2c(c1)OCO2 (configuration not stated)	.	101.0	102.0	.	8.0	.	.	.
CCn1c(SCC(=O)NCC(=O)Nc2ccc(F)cc2)nnc1-c1cccs1	-1.3	0.0*[inhibitor]	-4.0*[inhibitor]	-2.2	-21.0	109.0	9.0	105.0
C#CCOCCOCCOCCNc1nc(N2CCN(C(=O)[C@H]([C@@H](C)CC)n3cc(CCCN=C(N)N)nn3)CC2)nc(N2CCN(C(=O)[C@H](CCCCN)n3cc(CCCC)nn3)CC2)n1	0.0	106.0	172.0*	-0.1	21.0	174.0	31.0	102.0
Cc1cc(C)nc(NC(=O)c2ccc([N+](=O)[O-])o2)n1	9.4	128.0*	104.0	3.2	2.0	97.0	-10.0	99.0
CN(CCO)C(=O)c1cccc2c1-c1ccccc1C2=O	3.4	81.0*[inhibitor]	90.0	0.8	-11.0	101.0	-1.0	101.0
Nc1cc(=O)nc(SCC(=O)N2CCN(c3ccccc3)CC2)n1-c1ccc(F)cc1	.	103.0	107.0	.	2.0	.	.	.

From PubChem BioAssay
